Columns and labels:
[1] = biological target: 5-hydroxytryptamine receptor 1B (Homo sapiens, UniProt P28222); experiment: Agonist activity to the human recombinant 5-hydroxytryptamine 1B receptor; type: functional
Procedure, shortened: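 CHO Pro 5 cells stably transfected with human recombinant 5-HT1Dβ receptors. Compound was added to the culture medium for 30 min at 37 °C. The reaction was stopped with cold ethanolic 5 mM EDTA (2:1 v/v), and extracted cAMP was quantified by enzyme immunoassay, with serotonin as the reference agonist.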

[2] = biological target: T1, 5-hydroxytryptamine receptor 1D (Homo sapiens, UniProt P28221); experiment: Compound was tested for its binding affinity against human recombinant 5-hydroxytryptamine 1D receptor alpha for comparison purpose.
T1 sequence (P28221 whole entry): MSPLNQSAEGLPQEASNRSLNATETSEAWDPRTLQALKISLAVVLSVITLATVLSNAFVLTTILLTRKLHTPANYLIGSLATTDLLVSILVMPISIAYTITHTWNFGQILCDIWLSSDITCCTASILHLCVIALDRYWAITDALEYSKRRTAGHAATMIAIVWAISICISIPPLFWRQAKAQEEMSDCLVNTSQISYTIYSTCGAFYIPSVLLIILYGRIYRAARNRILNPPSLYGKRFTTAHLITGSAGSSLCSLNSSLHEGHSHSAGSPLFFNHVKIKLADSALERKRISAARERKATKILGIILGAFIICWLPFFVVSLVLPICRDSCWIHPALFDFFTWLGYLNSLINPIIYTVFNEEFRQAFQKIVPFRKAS

[3] = biological target: T1, 5-hydroxytryptamine receptor 1D; experiment: Compound was tested for its agonist activity against human 5-hydroxytryptamine 1D receptor alpha for comparison purpose.; type: functional
[4] = biological target: T1, 5-hydroxytryptamine receptor 1D; experiment: Compound was tested for its agonist activity against human recombinant 5-hydroxytryptamine 1D receptor alpha for comparison purpose.; type: functional

Chain of 5-hydroxytryptamine receptor 1B (P28222 whole entry): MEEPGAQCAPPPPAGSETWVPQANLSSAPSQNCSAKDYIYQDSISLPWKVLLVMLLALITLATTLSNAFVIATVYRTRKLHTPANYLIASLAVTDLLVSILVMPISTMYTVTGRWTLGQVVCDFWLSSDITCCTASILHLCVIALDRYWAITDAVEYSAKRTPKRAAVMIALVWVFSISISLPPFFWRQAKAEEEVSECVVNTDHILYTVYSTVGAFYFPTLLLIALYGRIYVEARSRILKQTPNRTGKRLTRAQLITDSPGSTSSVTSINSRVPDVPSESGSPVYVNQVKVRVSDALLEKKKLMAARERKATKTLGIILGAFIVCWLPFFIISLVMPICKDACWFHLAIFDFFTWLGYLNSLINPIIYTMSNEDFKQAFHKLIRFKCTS

| Ki [1] [nM] | Structure (SMILES) | other results |
| --- | --- | --- |
| 66 | CCNCCOc1cccc2ccccc12 |  |
| 255 | CN(C)CCCOc1cccc2ccccc12 |  |
| 200 | CCCNCCOc1cccc2ccccc12 |  |
| 26 | CNCCOc1cccc2ccccc12 | Ki [3]: 34 nM |
| 120 | CC(C)NCCOc1cccc2ccccc12 |  |
| 94 | CN(C)CCOc1cccc2ccccc12 |  |
| 1120 | CC(C)NCCOc1cccc2[nH]ccc12 |  |
| 7660 | CC(C)NCCCOc1cccc2ccccc12 |  |
| > 10000 | CC(C)NCCCOc1cccc2[nH]ccc12 |  |
| 316 | CNCCOc1cccc(C)c1C |  |
| 107 | OCCNCCOc1cccc2ccccc12 | Ki [4]: 68 nM |
| 100 | NCCOc1cccc2ccccc12 |  |

More lines, now with the values behind:

| Structure (SMILES) | Ki [1] [nM] | other results |
| --- | --- | --- |
| CN(C)CCCOc1ccccc1 | > 10000 |  |
| CNCCOc1ccccc1 | 5960 | Ki [2]: 1800 nM |
| CN(C)CCCCOc1cccc2ccccc12 | 470 |  |
| CCCN(C)CCCOc1ccccc1C1CCCC1 | 1200 | Ki [2]: 143 nM |
| CNCCCOc1ccccc1 | 3450 |  |
| CCCCN(CC)CCOc1cccc2ccccc12 | 1230 | Ki [2]: 112 nM |
| CN(C)CCCNc1ccccc1 | > 10000 |  |
| CCCN(C)CCOc1ccccc1C1CCCC1 | 425 | Ki [2]: 82 nM |
| CN(CCOc1cccc2ccccc12)Cc1ccccc1 | 260 | Ki [2]: 590 nM |
| CCCN(C)CCOc1cccc2ccccc12 | 750 | Ki [2]: 103 nM |
| CCCCN(CCCC)CCOc1cccc2ccccc12 | 2680 |  |
| NCCCOc1cccc2ccccc12 | 290 |  |
| CC(C)NCC(O)COc1cccc2[nH]ccc12 (racemic) [PINDOLOL] | > 10000 |  |
| CC(C)NCC(O)COc1cccc2[nH]ccc12 (single isomer, unassigned; (-)) [PINDOLOL] | 2600 |  |

From ChEMBL document CHEMBL1130280, “2-(1-Naphthyloxy)ethylamines with enhanced affinity for human 5-HT1D beta (h5-HT1B) serotonin receptors” (J Med Chem, 1997)
